Compounds with a hit are over-represented: about 2.6% of the library has one in this group of screens.
SENP7 block – SENP7 protease inhibition. Q9BQF6. recombinant SENP7, Z-RLRGG-aminoluciferin luminescence, 40 min. inhibition, % at 5 µM. actives 1.5% (n = 330,000). AID 434973;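 active = inhibition above about 50% at the single test dose, limit read from the data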;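 also: plate controls were DMSO with enzyme for no effect and no enzyme buffer wells for full effect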
Platelet DG rel – modulates dense granule release in human platelets; human platelet-rich plasma, SFLLRN dense granule ATP release, luminescence; inhibition, %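 (compounds screened at 7.5 µM in platelet-rich plasma)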; actives 0.22% (n = 300,000); AID 1663;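 active = mean replicate score, as percent of positive control, at or above 50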
SENP1 FRET inh – SENP1 (human) catalytic domain inhibition | Q9P0U3 | recombinant SENP1 catalytic domain, CyPet-SUMO1-YPet FRET cleavage | inhibition, % at 10 µM | actives 0.21% (n = 360,000);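 active = inhibition at least 30% at 10 µM, raw YFP signal under a set limit, fluorescence ratio 0.5 to 1.5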;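 also: 0% = enzyme with DMSO and 100% = no enzyme wells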
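Compound: 10 µM single point, 0.5% DMSO; Test system: hSENP1 catalytic domain, recombinant; Timing: 50 min reaction at room temperature; Technique: FRET, CFP and YFP emission; Control set: no-enzyme wells low, DMSO-plus-enzyme wells high control.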
SENP8 block-1 – blocks the human protease SENP8 | purified SENP8, Z-RLRGG-aminoluciferin cleavage, luminescence | inhibition, % at 10 µM | actives 1.2% (n = 330,000); in the data active = inhibition above about 50%
SENP6 block – inhibitors of human SENP6 protease | Q9GZR1 | Recombinant SENP6 catalytic domain, aminoluciferin luminescence | inhibition, % at 10 µM | actives 1.8% (n = 330,000);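 active = inhibition above about 50% at the single tested dose, limit read from the data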;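 also: plate controls were DMSO wells with enzyme for no effect and DMSO wells lacking enzyme for full effect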
Target sequence (Q9GZR1 628-1112 limits assumed): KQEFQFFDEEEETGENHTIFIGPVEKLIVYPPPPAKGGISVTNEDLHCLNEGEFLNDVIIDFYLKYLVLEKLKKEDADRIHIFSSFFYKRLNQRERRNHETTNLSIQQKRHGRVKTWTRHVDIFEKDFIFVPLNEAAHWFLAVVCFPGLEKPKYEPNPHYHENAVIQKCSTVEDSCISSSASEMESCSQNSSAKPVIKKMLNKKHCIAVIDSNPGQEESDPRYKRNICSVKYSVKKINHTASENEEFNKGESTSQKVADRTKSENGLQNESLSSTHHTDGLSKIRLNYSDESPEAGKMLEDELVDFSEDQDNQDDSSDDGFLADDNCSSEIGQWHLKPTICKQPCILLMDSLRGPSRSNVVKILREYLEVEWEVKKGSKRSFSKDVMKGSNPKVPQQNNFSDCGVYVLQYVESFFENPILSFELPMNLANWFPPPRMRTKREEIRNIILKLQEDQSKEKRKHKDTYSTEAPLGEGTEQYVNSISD
SENP8 block-2 – blocks human SENP8 cleavage of Nedd8 substrate; actives 0.64% (n = 360,000); recombinant SENP8, Nedd8 substrate fluorescence; Q96LD8; inhibition, % at 20 µM; in the data active = inhibition mostly above about 40%, no sharp cut-off; inactive = mostly below about 27%
SENP8 conf – human SENP8 inhibition, confirmed. inhibition, % at 12.5 µM. actives 40% (n = 6,200). Recombinant SENP8, Z-RLRGG-aminoluciferin luminescence, 60 min. shares compounds with SENP7 block;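 active = mean inhibition across replicates above about 50%, limit read from the data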
SENP6 confirm – human SENP6 inhibition, confirmed; shares compounds with SENP7 block; recombinant SENP6, Z-RLRGG-aminoluciferin luminescence; inhibition, % at 12.5 µM; actives 58% (n = 6,200); AID 488915
SENP7 confirm – human SENP7 inhibition, confirmed. AID 488917. actives 69% (n = 6,200). inhibition, % at 12.5 µM. recombinant SENP7, Z-RLRGG-aminoluciferin luminescence, 40 min. shares compounds with SENP7 block
Casp3 select – inhibits human caspase-3 in SENP selectivity test; purified caspase-3, Z-DEVD-aminoluciferin luminescence, 60 min; shares compounds with SENP7 block; actives 60% (n = 6,200); inhibition, % at 12.5 µM;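 active = mean inhibition above about 50%, limit read from the data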;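 also: plate controls were enzyme with DMSO for no effect and wells without caspase-3 for full effect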
SENP luc ctr – luminescence interference (SENP counter-screen); shares compounds with SENP7 block; Pre-incubated SENP8/Z-RLRGG-aminoluciferin, luciferase luminescence interference; inhibition, % at 12.5 µM; actives 39% (n = 6,200); AID 488919;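 active = mean inhibition above about 50% when retested at one dose, limit read from the data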;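 also: plate controls were DMSO wells with completed reaction for no effect and substrate without enzyme for full effect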
* = called active by the depositor; i = inactive; x = not tested or not shown.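 The calls were made as follows, unless noted: active = mean inhibition above about 50% in the one-dose retest (limit read from the data); inactive = the rest.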

SMILES	SENP7 block	Platelet DG rel	SENP1 FRET inh	SENP8 block-1	SENP6 block	SENP8 block-2	SENP8 conf	SENP6 confirm	SENP7 confirm	Casp3 select	SENP luc ctr
N#C/C(=C/c1cccs1)c1nc2ccccc2[nH]1	57*	2	-59	30	48	-68	44	48	84*	58*	22
COc1ccccc1Nc1nc(NCCO)nc(N2CCCC2)n1	4	-1	0	-1	4	2	x	x	x	x	x
CCN(CCNC(=O)C1CCN(S(=O)(=O)c2c(C)noc2C)CC1)c1ccccc1	0	5	0	4	7	16	x	x	x	x	x
O=C(Nc1cccnc1)c1cc(-c2ccco2)on1	58*	4	-1	23	49	18	40	39	64*	79*	1
COc1ccc(-c2nc(C3CCCCC3)no2)cc1OC	1	-2	2	-23	1	27	x	x	x	x	x
O=C(Nc1ccccc1)c1ccc(CSc2ccccn2)cc1	98*	25	1	93*	97*	16	87*	98*	103*	96*	7
O=C(NCCN1CCCC1)c1ccccc1Cl	0	-4	0	2	0	17	x	x	x	x	x
CC1=NC(=O)C(N=Nc2cccc(C(=O)O)c2)N1c1ccccc1 (centres undefined)	-6	8	2	-14	2	22	x	x	x	x	x
Cc1ccc(-c2nc3cc(NC(=O)C(C)C)ccc3o2)cc1	84*	-9	0	35	76*	-491	1	6	7	13	10
Cc1c(C#N)c(O)[nH]c(=O)c1N=Nc1ccc(S(N)(=O)=O)cc1	-20	-5	-2	26	51*	26	43	38	71*	75*	52*
COc1ccccc1-n1c(SCC(=O)O)nnc1-c1ccc(S(=O)(=O)N2CCCCC2)cc1	9	2	5	1	14	10	x	x	x	x	x
COc1ccc(C=C2C(=O)OC(C)(C)OC2=O)cc1OC	-5	2	1	-9	-11	5	x	x	x	x	x
Cc1ccc2c(c1)nnn2C1CCN(CC(=O)N2CCN(c3ccc(F)cc3)CC2)CC1	64*	-3	2	3	-9	10	8	7	2	0	5
C=CCN1C=C2C(=O)C(C)(OC(=O)c3cccs3)C(=O)C=C2C=C1CCCC(=O)OC (centres undefined)	5	1	-25	-1	5	20	x	x	x	x	x
Cc1cc(=O)n2nc(N3CCCC(C(=O)NCc4ccc(F)cc4)C3)sc2n1 (centres undefined)	-4	2	0	13	5	16	x	x	x	x	x
CCCC(=O)Nc1ccc(C(=O)Nc2cccc(OC)c2)cc1	41	15	1	31	13	7	x	x	x	x	x
CCC[C@H]1CN(c2ccc(OC)cc2)C(=O)[C@@H]1CC(=O)Nc1ccccc1	x	x	0	x	x	10	x	x	x	x	x
O=S1(=O)CC(N2CCCCC2)CN1Cc1cn(Cc2cccc(C(F)(F)F)c2)nn1 (centres undefined)	x	x	2	x	x	7	x	x	x	x	x
c1cc2c3c(cccc3c1)C(N1CCCCC1)=N2	13	-6	-16	36	69*	-240	-9	-5	-9	3	3
Cc1ccsc1C(=O)OCc1nnc(-c2ccccc2)o1	59*	x	1	52*	59*	12	57*	55*	76*	56*	50*
Cc1c(C(=O)c2ccc(F)cc2F)c2ccccn2c1CCC#N	26	4	-47	42	58*	-4	11	9	-4	4	-1
Cc1cccc(NC(=S)NNC(=O)c2csc3c2CCCC3)c1	-9	2	3	61*	46	2	46	39	31	15	12
O=C1c2ccccc2C(Nc2ccc(Cl)cc2)N1CCN1CCOCC1 (centres undefined)	2	1	1	5	-8	31	x	x	x	x	x
COc1ccc(NC(=O)N2CCCCCC2)c(OC)c1	-1	7	3	-4	-14	16	x	x	x	x	x
O=c1cc(CSc2ccccn2)[nH]c(=O)[nH]1	2	3	2	8	8	26	x	x	x	x	x
SMILES	SENP7 block	Platelet DG rel	SENP1 FRET inh	SENP8 block-1	SENP6 block	SENP8 block-2	SENP8 conf	SENP6 confirm	SENP7 confirm	Casp3 select	SENP luc ctr
c1ccc2c(c1)Cc1cc3ccccc3nc1-2	95*	11	-3	92*	98*	1	9	95*	100*	92*	36
O=C(Nc1cccc(Cl)c1)Nc1ccc2c(c1)OCO2	75*	4	17	61*	83*	23	28	77*	94*	56*	21
COc1ccc(-c2csc(N3C(=N)SCC3=O)n2)cc1	9	-6	2	80*	74*	21	20	12	17	18	0
CCNc1nc(NCC)n2c(SCC(=O)Nc3cc(OC)ccc3OC)nnc2n1	-11	9	0	-3	3	4	x	x	x	x	x
O=C(CCCN1C(=O)/C(=C/c2ccccc2)SC1=S)Nc1ccc(C(=O)O)c(O)c1	20	4	2	73*	79*	18	73*	72*	84*	32	76*
Cc1ccc(S(=O)(=O)N2CCN(C(=O)COC(=O)c3ccccc3Cl)CC2)c(C)c1	0	x	4	3	-13	3	x	x	x	x	x
c1ccc(Cn2ccc(-c3cnc(-c4ccccc4)s3)n2)cc1	80*	21	-1	64*	81*	i	9	78*	92*	63*	64*
Cc1nn(C(C)C(=O)NCc2ccc(Cl)cc2)c(=O)c2cc3occc3n12 (centres undefined)	8	-2	0	-6	-21	3	x	x	x	x	x
O=C(NC(=S)NNC(=O)c1cccs1)c1ccccc1	5	-6	4	-9	-16	5	x	x	x	x	x
CCCC(=O)C1=C(O)C(C(=O)OC)C(C)(C)CC1=NCCCCCC(=O)O (centres undefined)	-6	-1	2	-3	-7	4	x	x	x	x	x
C#CCn1c2ccccc2c(=O)n1C(C)C	x	x	1	x	x	-332	x	x	x	x	x
COc1ccc(-c2cn(Cc3ccc(C(N)=O)cc3)c(-c3ccncc3)n2)cc1	68*	x	2	61*	72*	-494	71*	69*	91*	76*	54*
CC(C)c1ccc(C2CC(=O)N3CN(C)CSC3=C2C#N)cc1 (centres undefined)	-10	23	-15	4	17	-26	x	x	x	x	x
